Only some compounds are listed: those with a hit (about 2.3% of all), similar ones and a draw of the others.
Arr AP2 block: blocks beta-arrestin peptide binding to AP2 adaptin; FITC-arrestin peptide / GST-AP2 beads, flow cytometry; AP2 beta2 appendage carries R879A mutation; hit rate 0.31% among 340,000; inhibition, % at 10 µM;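 active = inhibition above a set limit, near 3 SD of compounds lacking own fluorescence, cut at about 54% in these data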
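test system = AP2 appendage R879A on GSH beads | buffer or medium = PBS plus Tween 20 (0.05%) and BSA (0.1%) | incubation = 12 min plus 1 h, RT | detection = bead flow cytometry, FITC channel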
Rtt109 HAT inh: C. albicans Rtt109 histone acetyltransferase inhibition; Q5AAJ8; purified Rtt109/Vps75, ThioGlo CoA-SH fluorescence, 4 h; inhibition, % at 34.9 µM; hit rate 0.16% among 330,000; AID 540336;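 active = inhibition of at least 50% in every replicate; inconclusive = best replicate reaches 50% inhibition but some replicates fall short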
PfHsp90 set2: growth inhibition of yeast expressing Plasmodium Hsp90. inhibition, % at 9.4 µM. S. cerevisiae expressing PfHsp90, BacTiter-Glo ATP, 48 h; yeast lacking PDR1 and PDR3 efflux regulators. AID 504621. hit rate 0.32% among 310,000;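 active = every replicate shows inhibition above about 80%, whatever the replicate mean, limit read from the data; inconclusive = mean inhibition reaches the set limit but some replicate falls short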
PAX8 inh HTS: PAX8 transcriptional activity inhibition; RMG-I TPO-luciferase reporter, SteadyGlo, 24 h; inhibition, % at 12.6 µM; hit rate 1.2% among 360,000; AID 652154;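 active = mean replicate inhibition at least 60% with every replicate also reaching 60%; inconclusive = only one of the two criteria is met; inactive = mean below 60% and not all replicates reaching 60%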;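 note: luciferase light reporting Pax8 driven TPO promoter activity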
HIV Env fusion: blocks HIV Env-driven cell-cell fusion; inhibition, % at 12.3 µM; hit rate 1.1% among 360,000; HeLa-JRFL Env/CEM21 cell fusion, luciferase; AID 651610;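 active = mean replicate inhibition score of at least 50 and every replicate individually at or above 50; inconclusive = only one of the two criteria met; inactive = mean below 50 and not all replicates reaching 50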
N-glyco inh: blocks N-linked glycosylation in D54 reporter cells; reporter increase, % at 12.5 µM; D54 ERlucT glycosylation luciferase reporter, 24 h; percent of 100 nM tunicamycin response; hit rate 0.23% among 360,000;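 active = mean luciferase reporter signal, scaled so untreated is 0 and the glycosylation-blocking control 100, at or above a set limit in every replicate; inconclusive = mean reaches the limit but not every replicate does; inactive = mean below the limit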;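 note: luciferase carries N-glycosylation sites so blocking glycosylation raises the light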
Arr-AP2 CP1: human beta-arrestin and AP2 interaction inhibition, cherry pick. shares compounds with Arr AP2 block. GST-AP2 beads, FITC arrestin peptide binding, flow cytometry; GST-fused beta2-adaptin appendage, R879A mutant. inhibition, % at 10 µM. hit rate 2% among 1,300. AID 504908;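 active = inhibition above a set limit, roughly 3 SD of non-fluorescent compound noise, cut at about 38% in these data; inactive = inhibition at or below that limit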;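 note: loss of bead fluorescence from 50 nM FITC arrestin peptide bound to appendage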
Target sequence (P63010 whole entry, looked up, the tested form may be a part, one chain of several): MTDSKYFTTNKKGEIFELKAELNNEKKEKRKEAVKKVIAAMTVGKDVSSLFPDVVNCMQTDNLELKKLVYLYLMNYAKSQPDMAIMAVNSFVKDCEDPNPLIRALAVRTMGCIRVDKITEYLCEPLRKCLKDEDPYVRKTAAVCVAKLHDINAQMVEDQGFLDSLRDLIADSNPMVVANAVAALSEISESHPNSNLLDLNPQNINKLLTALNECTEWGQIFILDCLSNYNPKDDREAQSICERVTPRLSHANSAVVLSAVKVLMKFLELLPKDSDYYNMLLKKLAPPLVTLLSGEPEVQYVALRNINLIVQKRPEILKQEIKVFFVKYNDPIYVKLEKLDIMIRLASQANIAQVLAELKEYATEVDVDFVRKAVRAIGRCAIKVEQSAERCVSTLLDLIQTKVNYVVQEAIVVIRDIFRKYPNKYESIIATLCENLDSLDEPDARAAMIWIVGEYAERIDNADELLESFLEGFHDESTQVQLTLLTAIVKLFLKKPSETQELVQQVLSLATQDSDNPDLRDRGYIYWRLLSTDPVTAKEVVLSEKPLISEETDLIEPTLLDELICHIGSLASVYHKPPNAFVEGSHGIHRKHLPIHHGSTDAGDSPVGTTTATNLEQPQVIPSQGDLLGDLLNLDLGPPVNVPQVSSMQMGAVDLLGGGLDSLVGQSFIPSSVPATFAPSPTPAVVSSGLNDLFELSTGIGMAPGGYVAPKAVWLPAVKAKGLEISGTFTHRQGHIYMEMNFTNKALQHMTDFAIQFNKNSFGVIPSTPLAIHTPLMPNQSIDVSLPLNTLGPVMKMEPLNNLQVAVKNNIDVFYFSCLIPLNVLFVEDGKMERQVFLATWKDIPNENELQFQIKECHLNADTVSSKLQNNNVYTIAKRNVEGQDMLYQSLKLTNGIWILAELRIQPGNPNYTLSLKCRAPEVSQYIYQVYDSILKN
GST-FITC bead: counter-screen for beta-arrestin AP2 inhibitors: GST-GSH bead binding | GST-fluorescein binding to GSH beads, fluorescence | AID 588338 | hit rate 2% among 1,300 | shares compounds with Arr AP2 block | inhibition, % at 10 µM;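 active = inhibition above 50%, about 3 SD of the inhibition seen with non-fluorescent compounds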;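 note: fluorescein maleimide labelled GST captured on 4 micron glutathione beads; higher means more loss of bead fluorescence from quenching or blocked binding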
Of the large screens only hits and unclear results are named; the others gave an inactive call (follow-up assays come after a bar, where shown).

CCOc1ccccc1OCCC(=O)Nc1ccc2c(c1)OCO2	none | Arr-AP2 CP1 inactive | GST-FITC bead inactive
CCC(=O)N1[C@H](C(=O)N2CCCCC2)[C@@H](CO)[C@@H]2Cn3c(cccc3=O)[C@@H]21	none (no result: Arr AP2 block, Rtt109 HAT inh, PfHsp90 set2, PAX8 inh HTS, N-glyco inh)
CO[C@@H]1CN(C)C(=O)c2ccc(NC(=O)C3CCOCC3)cc2OC[C@@H](C)N(C(=O)c2ccccc2)C[C@@H]1C	none (no result: Arr AP2 block, Rtt109 HAT inh, PfHsp90 set2, N-glyco inh)
CN(C(=O)COC(=O)/C=C/c1ccc(F)cc1)c1c(N)n(Cc2ccccc2)c(=O)[nH]c1=O	none (no result: PfHsp90 set2)
COc1ccc2nc(C)cc(N3CCN(S(=O)(=O)c4ccccc4F)CC3)c2c1	Arr AP2 block 62 (no result: PfHsp90 set2) | Arr-AP2 CP1 inactive | GST-FITC bead inactive
O=C(NCC(F)(F)F)N1CCOCC1	Arr AP2 block 68 (no result: PAX8 inh HTS, HIV Env fusion) | Arr-AP2 CP1 inactive | GST-FITC bead inactive
COc1ccc(NC(=S)N(CCCN2CCCC(C)C2)Cc2cccs2)cc1 (stereo not drawn)	Arr AP2 block 54 | Arr-AP2 CP1 inactive | GST-FITC bead inactive
O=C(NCc1ccc(Cl)cc1)C1CCN(S(=O)(=O)c2cccc3nonc23)CC1	Arr AP2 block 109 | Arr-AP2 CP1 inactive | GST-FITC bead 52
CC(=O)N(C)c1ccc(NC(=O)c2ccc([N+](=O)[O-])cc2Cl)cc1	Arr AP2 block 69 | Arr-AP2 CP1 inactive | GST-FITC bead inactive
CNC[C@@H]1Oc2ccc(NS(=O)(=O)c3ccc(OC)cc3)cc2C(=O)N([C@H](C)CO)C[C@H]1C	none (no result: Arr AP2 block, Rtt109 HAT inh, PfHsp90 set2, HIV Env fusion, N-glyco inh)
COc1ccc(C2=Nn3c(nnc3-c3cccnc3)SC2)cc1	none
COc1ccc(C(=O)Nc2ccc(S(=O)(=O)NC(C)=O)cc2)cc1[N+](=O)[O-]	none
COc1ccccc1OCC(=O)Nc1ccc2c(c1)OCO2	none
COc1cc(C)ccc1OCC(=O)Nc1ccc2c(c1)OCO2	none | Arr-AP2 CP1 inactive | GST-FITC bead inactive
CC1CCCC(C)N1C(=O)COC(=O)CSc1ccc([N+](=O)[O-])cc1 (stereo not drawn)	Arr AP2 block 75 (no result: PfHsp90 set2) | Arr-AP2 CP1 inactive | GST-FITC bead inactive
C=CCSc1nnc(NC(=O)C2CC(=O)N(Cc3ccc(C)cc3)C2)s1 (stereo not drawn)	Arr AP2 block 56 | Arr-AP2 CP1 inactive | GST-FITC bead inactive
COc1ccc(/C=N/N2C(=O)CSC2=S)cc1	none (no result: PAX8 inh HTS, HIV Env fusion)
O=C(COC(=O)/C=C/c1cccc(C(F)(F)F)c1)Nc1cccc2ccccc12	Arr AP2 block 91 | Arr-AP2 CP1 inactive | GST-FITC bead inactive
COc1ccc(Cl)cc1C(=O)Nc1ccc(NC(C)=O)cc1	none
CCCNC(=O)N[C@H]1CC[C@H](CCn2cc(C3CC3)nn2)O[C@@H]1CO	none (no result: Arr AP2 block, Rtt109 HAT inh, PfHsp90 set2, N-glyco inh)
CCn1c(=O)n(CC(=O)Nc2cc(OC)c(OC)c(OC)c2)c(=O)c2ccccc21	none (no result: PAX8 inh HTS, HIV Env fusion) | Arr-AP2 CP1 inactive | GST-FITC bead inactive
C/C(=N\NC(=O)c1cc(-c2ccncc2)nc2ccccc12)c1ccc(N2CCOCC2)cc1	Arr AP2 block 111 | Arr-AP2 CP1 inactive | GST-FITC bead inactive
CCOCCCNC(=O)c1cc2c(s1)-c1ccccc1SC2	none
COc1ccc(NC(=O)/C(=C\c2cc(OC)c(OC)cc2[N+](=O)[O-])NC(=O)c2ccccc2)cc1	Arr AP2 block 60 (no result: PAX8 inh HTS, HIV Env fusion) | Arr-AP2 CP1 inactive | GST-FITC bead inactive
Cc1cc(S(=O)(=O)NC(C)C)ccc1OCC(=O)Nc1ccc2c(c1)OCCO2	Arr AP2 block 63 | Arr-AP2 CP1 inactive | GST-FITC bead inactive
O=C(CC(F)(F)F)N1C[C@H]2[C@@H](c3ccccc31)[C@@H](CO)N2C(=O)c1cccnc1	none (no result: Arr AP2 block, Rtt109 HAT inh, PfHsp90 set2, HIV Env fusion, N-glyco inh)
O=C(Cc1ccccn1)N[C@@H]1CC[C@@H](CC(=O)N2CCCCC2)O[C@H]1CO	none (no result: Arr AP2 block, Rtt109 HAT inh, PfHsp90 set2, N-glyco inh)
CCSc1nnc(NC(=O)C2C3CCC(C3)C2C(=O)O)s1 (stereo not drawn)	Arr AP2 block 60 | Arr-AP2 CP1 inactive | GST-FITC bead inactive
C[C@@H]1CN([C@@H](C)CO)C(=O)c2cc(NC(=O)Nc3ccc(F)cc3)ccc2O[C@@H](C)CCCCO[C@@H]1CN(C)C(=O)NC1CCCCC1	none (no result: Arr AP2 block, Rtt109 HAT inh, PfHsp90 set2, N-glyco inh)

Screening data (PubChem)
